Assay results: publication PMC4553108 (Xenobiotica; the fate of foreign compounds in biological …, 2015)

Legend:
[1] = Stability of BI-94 in monkey plasma; type: in vitro ADME; conditions: immediately after spiking (data not shown)
[2] = Stability of BI-94 in human plasma; type: in vitro ADME; conditions: immediately after spiking (data not shown)
[3] = biological target: human serum albumin (HSA)-T3 peptide (Homo sapiens, UniProt P02768); test: HSA-T3 peptide adduct formation in solution; type: in vitro ADME; conditions: deionized water, 30 min; MS/MS mass shifts +164 (A1) and +273 (A2)
Chain of human serum albumin (HSA)-T3 peptide (P02768 45-65 limits assumed): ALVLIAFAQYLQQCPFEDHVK

[4] = Stability of BI-94 in rat plasma; type: in vitro ADME; conditions: immediately after spiking (data not shown)
NCI 60 cell line panel = conditions: read-out: average GI50; average value in the NCI 60 cell line panel; cited from earlier work
[5] = Stability / recovery of BI-94 in mouse plasma; type: in vitro ADME
Summary of the method: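 Mouse plasma (stored −80°C) spiked at 10 μg/mL, room temperature: undiluted, or diluted with one or nine volumes of water or 7.5 mM ammonium formate (pH 2.5). At 1, 20 and 60 min, extracted with four volumes MeOH and spun 16 000 × g for 10 min. Supernatant mixed 1:1 with 20% methanol in formate buffer. Post-extracted plasma was spiked after MeOH extraction. Analysed by LC-MS/MS, m/z 319.1→179.8; % recovery.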

[6] = NAC adduct formation in solution; type: in vitro ADME; conditions: deionized water, 30 min, direct MS; adducts of fragments of NAC and BI-94
Summary of the method: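 For structural identification, test compound (final 10 μg/mL) incubated 30 min in water with GSH or NAC, then analysed by direct LC-MS/MS and MS/MS. NAC adducts were screened by EMS-IDA-EPI (positive and negative ESI) only. GSH adducts were also screened by negative-mode precursor ion scans (m/z 254, 272) and by isotopic filtering with 1:1 GSH:[13C2,15N]-GSH.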

[7] = GSH and NAC adduct formation in spiked mouse plasma; type: in vitro ADME
Summary of the method: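 Freshly collected blank mouse blood/plasma and frozen plasma spiked at 10 μg/mL and held 5 and 20 min at room temperature. One frozen-plasma set was fortified with 9.8 μM GSH before spiking. Samples extracted with four volumes MeOH and spun at 16 000 × g for 10 min. Supernatant was mixed 1:1 with 20% methanol in 7.5 mM ammonium formate (pH 2.5). GSH/NAC adducts quantified by negative-mode LC-MS/MS MRM.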

[8] = Stability of BI-94 in solution; type: physicochemical; conditions: for stability in solution: 10 μg/mL, up to 60 min
Balb/c mice = test: GSH and NAC adduct formation in vivo after intravenous dose to mice
[9] = GSH adduct formation in solution; type: in vitro ADME
[10] = water, after 60 min of incubation

SMILES: O=[N+]([O-])c1ccc(S(=O)(=O)Cc2ccccc2)c2nonc12 [BI-94, 4-(benzylsulfonyl)-7-(hydroxy(oxido)amino)-2,1,3-benzoxadiazole]
- recovery from plasma [1]: < 1%
- recovery from plasma [2]: < 1%
- adduct formation with HSA-T3 peptide, site [3]: forms adducts with albumin at the Cys34 position
- recovery from plasma [4]: < 1%
- GI50 (NCI 60 cell line panel): 22.9 µM
- recovery from post-extracted plasma ([5]; blank plasma pre-treated with MeOH and formate buffer, after 60-min incubation): 100%
- recovery from mouse plasma ([5]; immediately after spiking, plasma diluted with one or nine volumes of H2O): below detection limit
- recovery from mouse plasma ([5]; immediately after spiking, undiluted mouse plasma, 10 μg/mL): below detection limit
- recovery from mouse plasma ([5]; nine volume dilution with 7.5 mM NH4-formate buffer (pH 2.5)): completely recovered
- recovery from mouse plasma ([5]; one volume dilution with 7.5 mM NH4-formate buffer (pH 2.5), 60 min of incubation): 10%
- recovery from mouse plasma ([5]; one volume dilution with 7.5 mM NH4-formate buffer (pH 2.5), immediate): 62%
- recovery from post-extracted plasma ([5]; plasma pretreated with MeOH, after 60-min incubation): 20%
- recovery from post-extracted plasma ([5]; plasma pretreated with MeOH, immediately after spiking): 100%
- NAC adducts detected [6]: three NAC adducts
- GSH adducts (A1 and A2) and NAC adduct (A1) in spiked plasma ([7]; blank plasma freshly collected from mice, 10 μg/mL): detected
- GSH and NAC adducts in spiked plasma ([7]; frozen blank mouse plasma): none of the adducts
- stability in the autosampler ([8]; 48 h in 50 % methanol in H2O reconstitution solution (data not shown)): stable
- stability in solution ([8]; NaOH or various buffers at pHs 7–9, room temperature): not stable
- stability in solution ([8]; water and various buffers at pHs 2.5–5, room temperature): stable
- time within which all three mice died after BI-94 administration (Balb/c mice; 10 mg/kg intravenous dose, male Balb/c mice (n = 3)): ≤ 2 h
- BI-94 adducts with GSH (A1 and A2) and NAC (A1 and A2) in plasma in vivo (Balb/c mice; plasma 5 and 60 min after 10 mg/kg intravenous dose to mice): detected
- BI-94 depleted on incubation with GSH ([9]; NH4-formate buffer of pH 2.5, over 1 h): 14%
- decrease in BI-94 peak area on incubation with GSH ([9]; PBS, within 5 min of incubation): 94.5%
- GSH adducts detected ([9]; deionized water, 30 min, direct MS, adducts with a fragment of BI-94): two adducts
- decrease in BI-94 peak area on incubation with GSH [9, 10]: 64%
- increase in peak area of A1 and A2 GSH adducts [9, 10]: 6 fold
